From ChEMBL document CHEMBL4689842, “EUbOPEN Chemogenomics Library wave 1” (2021)

System: U2OS
Assay: Multiplex assay against U2OS
Format: toxicity, cell-based
Conditions: human
Method in brief: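 Hoechst33342, BioTracker Green Microtubule Cytoskeleton Dye, MitoTracker Red and Annexin V Alexa Fluor 680 were added to live cells at seeding, and imaging on a CQ1 microscope at 37°C and 5% CO2 followed compound addition. Gating by CellPathfinder machine learning separated cells into Hoechst high-intensity objects or normal cells, then normal cells into healthy, pyknosed or fragmented nuclei, then pyknosed cells into mitotic or apoptotic. Per cents of healthy-nucleus cells are reported for the tubulin, mitochondrial-mass and membrane-permeability phenotypes.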

[1] = 12 h, 1 µM, compound concentration 1 uM, replicate 1
[2] = 12 h, 1 µM, compound concentration 1 uM, replicate 2
[3] = 12 h, 10 µM, compound concentration 10 uM, replicate 1
[4] = 12 h, 10 µM, compound concentration 10 uM, replicate 2
[5] = 24 h, 1 µM, compound concentration 1 uM, replicate 1
[6] = 24 h, 1 µM, compound concentration 1 uM, replicate 2
[7] = 24 h, 10 µM, compound concentration 10 uM, replicate 1
[8] = 24 h, 10 µM, compound concentration 10 uM, replicate 2

Compound: COc1cc2ncnc(Nc3ccc(F)c(Cl)c3)c2cc1NC(=O)/C=C/CN1CCCCC1 [DACOMITINIB ANHYDROUS]
- Population Apoptotic (%) [1]: 5%
- Population Fragmented Nuclei (%) [1]: 6%
- Population Healthy Nuclei (%) [1]: 84%
- Population Hoechst High Intensity Objects (%) [1]: 6%
- Population Membrane Permeable-Phenotype (%) [1]: 72%
- Population Mitochondria Different-Phenotype (%) [1]: 3%
- Population Mitotic Cells (%) [1]: 94%
- Population Normal (%) [1]: 93%
- Population Pyknosed Nuclei (%) [1]: 8%
- Population Tubulin-Different-Phenotype (%) [1]: 45%
- Total Cell Count [1]: 197
- Population Apoptotic (%) [2]: 60%
- Population Fragmented Nuclei (%) [2]: 11%
- Population Hoechst High Intensity Objects (%) [2]: 8%
- Population Membrane Permeable-Phenotype (%) [2]: 24%
- Population Mitochondria Different-Phenotype (%) [2]: 32%
- Population Mitotic Cells (%) [2]: 40%
- Population Normal (%) [2]: 91%
- Population Pyknosed Nuclei (%) [2]: 4%
- Population Tubulin-Different-Phenotype (%) [2]: 69%
- Total Cell Count [2]: 127
- Population Apoptotic (%) [3]: 0%
- Population Fragmented Nuclei (%) [3]: 3%
- Population Healthy Nuclei (%) [3]: 92%
- Population Hoechst High Intensity Objects (%) [3]: 3%
- Population Membrane Permeable-Phenotype (%) [3]: 31%
- Population Mitochondria Different-Phenotype (%) [3]: 7%
- Population Mitotic Cells (%) [3]: 100%
- Population Normal (%) [3]: 96%
- Population Pyknosed Nuclei (%) [3]: 4%
- Population Tubulin-Different-Phenotype (%) [3]: 15%
- Total Cell Count [3]: 182
- Population Fragmented Nuclei (%) [4]: 14%
- Population Healthy Nuclei (%) [4]: 82%
- Population Hoechst High Intensity Objects (%) [4]: 10%
- Population Membrane Permeable-Phenotype (%) [4]: 10%
- Population Mitochondria Different-Phenotype (%) [4]: 17%
- Population Normal (%) [4]: 89%
- Population Pyknosed Nuclei (%) [4]: 2%
- Population Tubulin-Different-Phenotype (%) [4]: 18%
- Total Cell Count [4]: 118
- Population Apoptotic (%) [5]: 46%
- Population Fragmented Nuclei (%) [5]: 9%
- Population Healthy Nuclei (%) [5]: 81%
- Population Hoechst High Intensity Objects (%) [5]: 5%
- Population Membrane Permeable-Phenotype (%) [5]: 65%
- Population Mitochondria Different-Phenotype (%) [5]: 5%
- Population Mitotic Cells (%) [5]: 53%
- Population Normal (%) [5]: 94%
- Population Pyknosed Nuclei (%) [5]: 9%
- Population Tubulin-Different-Phenotype (%) [5]: 39%
- Total Cell Count [5]: 262
- Population Apoptotic (%) [6]: 75%
- Population Fragmented Nuclei (%) [6]: 14%
- Population Healthy Nuclei (%) [6]: 78%
- Population Membrane Permeable-Phenotype (%) [6]: 11%
- Population Mitochondria Different-Phenotype (%) [6]: 50%
- Population Mitotic Cells (%) [6]: 25%
- Population Pyknosed Nuclei (%) [6]: 7%
- Population Tubulin-Different-Phenotype (%) [6]: 58%
- Total Cell Count [6]: 158
- Population Apoptotic (%) [7]: 40%
- Population Fragmented Nuclei (%) [7]: 5%
- Population Healthy Nuclei (%) [7]: 86%
- Population Hoechst High Intensity Objects (%) [7]: 2%
- Population Membrane Permeable-Phenotype (%) [7]: 15%
- Population Mitochondria Different-Phenotype (%) [7]: 10%
- Population Mitotic Cells (%) [7]: 59%
- Population Normal (%) [7]: 97%
- Population Pyknosed Nuclei (%) [7]: 8%
- Population Tubulin-Different-Phenotype (%) [7]: 14%
- Total Cell Count [7]: 184
- Population Apoptotic (%) [8]: 50%
- Population Fragmented Nuclei (%) [8]: 6%
- Population Healthy Nuclei (%) [8]: 87%
- Population Hoechst High Intensity Objects (%) [8]: 9%
- Population Membrane Permeable-Phenotype (%) [8]: 18%
- Population Mitochondria Different-Phenotype (%) [8]: 24%
- Population Mitotic Cells (%) [8]: 50%
- Population Normal (%) [8]: 90%
- Population Pyknosed Nuclei (%) [8]: 5%
- Population Tubulin-Different-Phenotype (%) [8]: 22%
- Total Cell Count [8]: 114

Compound: COc1ccc(-c2ccc3c(N4CCOCC4)nc(N4C[C@@H](C)O[C@@H](C)C4)nc3n2)cc1CO [Ku-0063794]
- Population Apoptotic (%) [1]: 36%
- Population Fragmented Nuclei (%) [1]: 7%
- Population Healthy Nuclei (%) [1]: 87%
- Population Hoechst High Intensity Objects (%) [1]: 0%
- Population Membrane Permeable-Phenotype (%) [1]: 8%
- Population Mitochondria Different-Phenotype (%) [1]: 19%
- Population Mitotic Cells (%) [1]: 63%
- Population Normal (%) [1]: 99%
- Population Pyknosed Nuclei (%) [1]: 5%
- Population Tubulin-Different-Phenotype (%) [1]: 22%
- Total Cell Count [1]: 158
- Population Apoptotic (%) [2]: 62%
- Population Fragmented Nuclei (%) [2]: 11%
- Population Healthy Nuclei (%) [2]: 83%
- Population Hoechst High Intensity Objects (%) [2]: 7%
- Population Membrane Permeable-Phenotype (%) [2]: 4%
- Population Mitochondria Different-Phenotype (%) [2]: 20%
- Population Mitotic Cells (%) [2]: 37%
- Population Normal (%) [2]: 92%
- Population Tubulin-Different-Phenotype (%) [2]: 30%
- Total Cell Count [2]: 91
- Population Apoptotic (%) [3]: 69%
- Population Fragmented Nuclei (%) [3]: 34%
- Population Healthy Nuclei (%) [3]: 61%
- Population Hoechst High Intensity Objects (%) [3]: 31%
- Population Membrane Permeable-Phenotype (%) [3]: 20%
- Population Mitochondria Different-Phenotype (%) [3]: 6%
- Population Mitotic Cells (%) [3]: 30%
- Population Normal (%) [3]: 68%
- Population Pyknosed Nuclei (%) [3]: 4%
- Population Tubulin-Different-Phenotype (%) [3]: 11%
- Total Cell Count [3]: 221
- Population Apoptotic (%) [4]: 33%
- Population Fragmented Nuclei (%) [4]: 37%
- Population Healthy Nuclei (%) [4]: 57%
- Population Hoechst High Intensity Objects (%) [4]: 37%
- Population Membrane Permeable-Phenotype (%) [4]: 8%
- Population Mitochondria Different-Phenotype (%) [4]: 11%
- Population Mitotic Cells (%) [4]: 66%
- Population Normal (%) [4]: 62%
- Total Cell Count [4]: 164
- Population Apoptotic (%) [5]: 46%
- Population Fragmented Nuclei (%) [5]: 7%
- Population Healthy Nuclei (%) [5]: 88%
- Population Hoechst High Intensity Objects (%) [5]: 0%
- Population Membrane Permeable-Phenotype (%) [5]: 6%
- Population Mitochondria Different-Phenotype (%) [5]: 19%
- Population Mitotic Cells (%) [5]: 53%
- Population Normal (%) [5]: 99%
- Population Pyknosed Nuclei (%) [5]: 4%
- Population Tubulin-Different-Phenotype (%) [5]: 22%
- Total Cell Count [5]: 173
- Population Apoptotic (%) [6]: 16%
- Population Fragmented Nuclei (%) [6]: 10%
- Population Healthy Nuclei (%) [6]: 86%
- Population Hoechst High Intensity Objects (%) [6]: 7%
- Population Membrane Permeable-Phenotype (%) [6]: 7%
- Population Mitochondria Different-Phenotype (%) [6]: 34%
- Population Mitotic Cells (%) [6]: 83%
- Population Normal (%) [6]: 92%
- Population Pyknosed Nuclei (%) [6]: 3%
- Population Tubulin-Different-Phenotype (%) [6]: 31%
- Total Cell Count [6]: 93
- Population Apoptotic (%) [7]: 60%
- Population Fragmented Nuclei (%) [7]: 31%
- Population Healthy Nuclei (%) [7]: 63%
- Population Hoechst High Intensity Objects (%) [7]: 35%
- Population Membrane Permeable-Phenotype (%) [7]: 15%
- Population Mitochondria Different-Phenotype (%) [7]: 4%
- Population Mitotic Cells (%) [7]: 40%
- Population Normal (%) [7]: 64%
- Population Pyknosed Nuclei (%) [7]: 4%
- Population Tubulin-Different-Phenotype (%) [7]: 9%
- Total Cell Count [7]: 298
- Population Apoptotic (%) [8]: 31%
- Population Fragmented Nuclei (%) [8]: 39%
- Population Healthy Nuclei (%) [8]: 53%
- Population Hoechst High Intensity Objects (%) [8]: 38%
- Population Membrane Permeable-Phenotype (%) [8]: 7%
- Population Mitochondria Different-Phenotype (%) [8]: 9%
- Population Mitotic Cells (%) [8]: 68%
- Population Normal (%) [8]: 61%
- Population Pyknosed Nuclei (%) [8]: 6%
- Population Tubulin-Different-Phenotype (%) [8]: 7%
- Total Cell Count [8]: 197
